Experiments:
Format in all cases: toxicity, cell-based
Fibroblast [1] = test: Multiplex assay against human fibroblast
Procedure, shortened: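 Hoechst33342, BioTracker Green Microtubule Cytoskeleton Dye, MitoTracker Red and Annexin V Alexa Fluor 680 were added to live cells at seeding, and imaging on a CQ1 microscope at 37°C and 5% CO2 followed compound addition. Gating by CellPathfinder machine learning separated cells into Hoechst high-intensity objects or normal cells, then normal cells into healthy, pyknosed or fragmented nuclei, then pyknosed cells into mitotic or apoptotic. Per cents of healthy-nucleus cells are reported for the tubulin, mitochondrial-mass and membrane-permeability phenotypes.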

Fibroblast [2] = test: Incucyte cell viability with human fibroblast; conditions: 10 µM, compound concentration 10 uM; note: filed as whole numbers so only -1 and 0 and 1 occur
HEK-293T = test: Incucyte cell viability with HEK293T; conditions: human, 10 µM, compound concentration 10 uM; note: filed as whole numbers so only -1 and 0 and 1 occur
U2OS = test: Incucyte cell viability with U2OS; conditions: human, 10 µM, compound concentration 10 uM; note: filed as whole numbers so only -1 and 0 and 1 occur
[3] = 12 h, 1 µM, compound concentration 1 uM, replicate 1
[4] = 12 h, 1 µM, compound concentration 1 uM, replicate 2
[5] = 12 h, 10 µM, compound concentration 10 uM, replicate 1
[6] = 12 h, 10 µM, compound concentration 10 uM, replicate 2
[7] = 24 h, 1 µM, compound concentration 1 uM, replicate 1
[8] = 24 h, 1 µM, compound concentration 1 uM, replicate 2
[9] = 24 h, 10 µM, compound concentration 10 uM, replicate 1
[10] = 24 h, 10 µM, compound concentration 10 uM, replicate 2
[11] = 48 h, 1 µM, compound concentration 1 uM, replicate 1
[12] = 48 h, 1 µM, compound concentration 1 uM, replicate 2
[13] = 48 h, 10 µM, compound concentration 10 uM, replicate 1
[14] = 48 h, 10 µM, compound concentration 10 uM, replicate 2
[15] = 0 h, replicate number 1, timepoint 0 hours
[16] = 6 h, replicate number 1, timepoint 6 hours
[17] = 12 h, replicate number 1, timepoint 12 hours
[18] = 18 h, replicate number 1, timepoint 18 hours
[19] = 24 h, replicate number 1, timepoint 24 hours

CCCCN(CC)c1nc(C)nc2c1c(C)cn2-c1c(C)cc(C)cc1C.Cl
Population Apoptotic (%) (Fibroblast [1]; [3]): 63%
Population Fragmented Nuclei (%) (Fibroblast [1]; [3]): 23%
Population Healthy Nuclei (%) (Fibroblast [1]; [3]): 44%
Population Hoechst High Intensity Objects (%) (Fibroblast [1]; [3]): 11%
Population Membrane Permeable-Phenotype (%) (Fibroblast [1]; [3]): 27%
Population Mitochondria Different-Phenotype (%) (Fibroblast [1]; [3]): 9%
Population Mitotic Cells (%) (Fibroblast [1]; [3]): 36%
Population Normal (%) (Fibroblast [1]; [3]): 88%
Population Pyknosed Nuclei (%) (Fibroblast [1]; [3]): 31%
Population Tubulin-Different-Phenotype (%) (Fibroblast [1]; [3]): 46%
Total Cell Count (Fibroblast [1]; [3]): 108
Population Apoptotic (%) (Fibroblast [1]; [4]): 55%
Population Fragmented Nuclei (%) (Fibroblast [1]; [4]): 13%
Population Healthy Nuclei (%) (Fibroblast [1]; [4]): 77%
Population Hoechst High Intensity Objects (%) (Fibroblast [1]; [4]): 3%
Population Membrane Permeable-Phenotype (%) (Fibroblast [1]; [4]): 5%
Population Mitochondria Different-Phenotype (%) (Fibroblast [1]; [4]): 8%
Population Mitotic Cells (%) (Fibroblast [1]; [4]): 44%
Population Normal (%) (Fibroblast [1]; [4]): 96%
Population Pyknosed Nuclei (%) (Fibroblast [1]; [4]): 9%
Population Tubulin-Different-Phenotype (%) (Fibroblast [1]; [4]): 14%
Total Cell Count (Fibroblast [1]; [4]): 95
Population Apoptotic (%) (Fibroblast [1]; [5]): 57%
Population Fragmented Nuclei (%) (Fibroblast [1]; [5]): 30%
Population Healthy Nuclei (%) (Fibroblast [1]; [5]): 37%
Population Hoechst High Intensity Objects (%) (Fibroblast [1]; [5]): 13%
Population Membrane Permeable-Phenotype (%) (Fibroblast [1]; [5]): 32%
Population Mitochondria Different-Phenotype (%) (Fibroblast [1]; [5]): 16%
Population Mitotic Cells (%) (Fibroblast [1]; [5]): 42%
Population Normal (%) (Fibroblast [1]; [5]): 86%
Population Pyknosed Nuclei (%) (Fibroblast [1]; [5]): 31%
Population Tubulin-Different-Phenotype (%) (Fibroblast [1]; [5]): 84%
Total Cell Count (Fibroblast [1]; [5]): 76
Population Apoptotic (%) (Fibroblast [1]; [6]): 20%
Population Fragmented Nuclei (%) (Fibroblast [1]; [6]): 9%
Population Healthy Nuclei (%) (Fibroblast [1]; [6]): 83%
Population Hoechst High Intensity Objects (%) (Fibroblast [1]; [6]): 6%
Population Membrane Permeable-Phenotype (%) (Fibroblast [1]; [6]): 4%
Population Mitochondria Different-Phenotype (%) (Fibroblast [1]; [6]): 55%
Population Mitotic Cells (%) (Fibroblast [1]; [6]): 80%
Population Normal (%) (Fibroblast [1]; [6]): 93%
Population Pyknosed Nuclei (%) (Fibroblast [1]; [6]): 6%
Population Tubulin-Different-Phenotype (%) (Fibroblast [1]; [6]): 19%
Total Cell Count (Fibroblast [1]; [6]): 78
Population Apoptotic (%) (Fibroblast [1]; [7]): 57%
Population Fragmented Nuclei (%) (Fibroblast [1]; [7]): 30%
Population Healthy Nuclei (%) (Fibroblast [1]; [7]): 49%
Population Hoechst High Intensity Objects (%) (Fibroblast [1]; [7]): 11%
Population Membrane Permeable-Phenotype (%) (Fibroblast [1]; [7]): 21%
Population Mitochondria Different-Phenotype (%) (Fibroblast [1]; [7]): 8%
Population Mitotic Cells (%) (Fibroblast [1]; [7]): 42%
Population Normal (%) (Fibroblast [1]; [7]): 88%
Population Pyknosed Nuclei (%) (Fibroblast [1]; [7]): 20%
Population Tubulin-Different-Phenotype (%) (Fibroblast [1]; [7]): 36%
Total Cell Count (Fibroblast [1]; [7]): 107
Population Apoptotic (%) (Fibroblast [1]; [8]): 29%
Population Fragmented Nuclei (%) (Fibroblast [1]; [8]): 13%
Population Healthy Nuclei (%) (Fibroblast [1]; [8]): 70%
Population Hoechst High Intensity Objects (%) (Fibroblast [1]; [8]): 5%
Population Membrane Permeable-Phenotype (%) (Fibroblast [1]; [8]): 3%
Population Mitochondria Different-Phenotype (%) (Fibroblast [1]; [8]): 6%
Population Mitotic Cells (%) (Fibroblast [1]; [8]): 70%
Population Normal (%) (Fibroblast [1]; [8]): 94%
Population Pyknosed Nuclei (%) (Fibroblast [1]; [8]): 15%
Population Tubulin-Different-Phenotype (%) (Fibroblast [1]; [8]): 7%
Total Cell Count (Fibroblast [1]; [8]): 116
Population Apoptotic (%) (Fibroblast [1]; [9]): 73%
Population Fragmented Nuclei (%) (Fibroblast [1]; [9]): 30%
Population Healthy Nuclei (%) (Fibroblast [1]; [9]): 47%
Population Hoechst High Intensity Objects (%) (Fibroblast [1]; [9]): 26%
Population Membrane Permeable-Phenotype (%) (Fibroblast [1]; [9]): 14%
Population Mitochondria Different-Phenotype (%) (Fibroblast [1]; [9]): 32%
Population Mitotic Cells (%) (Fibroblast [1]; [9]): 26%
Population Normal (%) (Fibroblast [1]; [9]): 73%
Population Pyknosed Nuclei (%) (Fibroblast [1]; [9]): 21%
Population Tubulin-Different-Phenotype (%) (Fibroblast [1]; [9]): 88%
Total Cell Count (Fibroblast [1]; [9]): 97
Population Apoptotic (%) (Fibroblast [1]; [10]): 25%
Population Fragmented Nuclei (%) (Fibroblast [1]; [10]): 8%
Population Healthy Nuclei (%) (Fibroblast [1]; [10]): 80%
Population Hoechst High Intensity Objects (%) (Fibroblast [1]; [10]): 4%
Population Membrane Permeable-Phenotype (%) (Fibroblast [1]; [10]): 3%
Population Mitochondria Different-Phenotype (%) (Fibroblast [1]; [10]): 54%
Population Mitotic Cells (%) (Fibroblast [1]; [10]): 75%
Population Normal (%) (Fibroblast [1]; [10]): 95%
Population Pyknosed Nuclei (%) (Fibroblast [1]; [10]): 11%
Population Tubulin-Different-Phenotype (%) (Fibroblast [1]; [10]): 21%
Total Cell Count (Fibroblast [1]; [10]): 74
Population Apoptotic (%) (Fibroblast [1]; [11]): 50%
Population Fragmented Nuclei (%) (Fibroblast [1]; [11]): 24%
Population Healthy Nuclei (%) (Fibroblast [1]; [11]): 61%
Population Hoechst High Intensity Objects (%) (Fibroblast [1]; [11]): 16%
Population Membrane Permeable-Phenotype (%) (Fibroblast [1]; [11]): 13%
Population Mitochondria Different-Phenotype (%) (Fibroblast [1]; [11]): 6%
Population Mitotic Cells (%) (Fibroblast [1]; [11]): 50%
Population Normal (%) (Fibroblast [1]; [11]): 83%
Population Pyknosed Nuclei (%) (Fibroblast [1]; [11]): 14%
Population Tubulin-Different-Phenotype (%) (Fibroblast [1]; [11]): 32%
Total Cell Count (Fibroblast [1]; [11]): 118
Population Apoptotic (%) (Fibroblast [1]; [12]): 100%
Population Fragmented Nuclei (%) (Fibroblast [1]; [12]): 26%
Population Healthy Nuclei (%) (Fibroblast [1]; [12]): 71%
Population Hoechst High Intensity Objects (%) (Fibroblast [1]; [12]): 6%
Population Membrane Permeable-Phenotype (%) (Fibroblast [1]; [12]): 6%
Population Mitochondria Different-Phenotype (%) (Fibroblast [1]; [12]): 4%
Population Mitotic Cells (%) (Fibroblast [1]; [12]): 0%
Population Normal (%) (Fibroblast [1]; [12]): 93%
Population Pyknosed Nuclei (%) (Fibroblast [1]; [12]): 2%
Population Tubulin-Different-Phenotype (%) (Fibroblast [1]; [12]): 46%
Total Cell Count (Fibroblast [1]; [12]): 93
Population Apoptotic (%) (Fibroblast [1]; [13]): 75%
Population Fragmented Nuclei (%) (Fibroblast [1]; [13]): 43%
Population Healthy Nuclei (%) (Fibroblast [1]; [13]): 51%
Population Hoechst High Intensity Objects (%) (Fibroblast [1]; [13]): 20%
Population Membrane Permeable-Phenotype (%) (Fibroblast [1]; [13]): 13%
Population Mitochondria Different-Phenotype (%) (Fibroblast [1]; [13]): 18%
Population Mitotic Cells (%) (Fibroblast [1]; [13]): 25%
Population Normal (%) (Fibroblast [1]; [13]): 79%
Population Pyknosed Nuclei (%) (Fibroblast [1]; [13]): 4%
Population Tubulin-Different-Phenotype (%) (Fibroblast [1]; [13]): 60%
Total Cell Count (Fibroblast [1]; [13]): 104
Population Apoptotic (%) (Fibroblast [1]; [14]): 66%
Population Fragmented Nuclei (%) (Fibroblast [1]; [14]): 46%
Population Healthy Nuclei (%) (Fibroblast [1]; [14]): 50%
Population Hoechst High Intensity Objects (%) (Fibroblast [1]; [14]): 12%
Population Membrane Permeable-Phenotype (%) (Fibroblast [1]; [14]): 20%
Population Mitochondria Different-Phenotype (%) (Fibroblast [1]; [14]): 10%
Population Mitotic Cells (%) (Fibroblast [1]; [14]): 33%
Population Normal (%) (Fibroblast [1]; [14]): 87%
Population Pyknosed Nuclei (%) (Fibroblast [1]; [14]): 3%
Population Tubulin-Different-Phenotype (%) (Fibroblast [1]; [14]): 89%
Total Cell Count (Fibroblast [1]; [14]): 189
Growth Rate (Fibroblast [2]; [15]): 1
Growth Rate (Fibroblast [2]; [16]): 0
Growth Rate (Fibroblast [2]; [17]): 0
Growth Rate (Fibroblast [2]; [18]): 0
Growth Rate (Fibroblast [2]; [19]): 0
Growth Rate (HEK-293T; [15]): 0
Growth Rate (HEK-293T; [16]): 0
Growth Rate (HEK-293T; [17]): 0
Growth Rate (HEK-293T; [18]): 0
Growth Rate (HEK-293T; [19]): 0
Growth Rate (U2OS; [15]): 0
Growth Rate (U2OS; 6 h, replicate number 2, timepoint 6 hours): 1
Growth Rate (U2OS; [17]): 0
Growth Rate (U2OS; [18]): 0
Growth Rate (U2OS; 18 h, replicate number 2, timepoint 18 hours): 1
Growth Rate (U2OS; [19]): 0
Growth Rate (U2OS; 24 h, replicate number 2, timepoint 24 hours): 1

Source: ChEMBL document CHEMBL4689842, “EUbOPEN Chemogenomics Library wave 1” (2021)
